Results taken from PMC9350900 (ACS chemical neuroscience, 2021).
Where two headings read alike, the source gives them in different places.

What was measured:
[1] = format: in vitro ADME; conditions: human
[2] = format: in vitro ADME; conditions: rat
[3] = biological target: T1, melatonin binding site (MT3 (ML2)) on quinone dehydrogenase 2 (Mesocricetus auratus, UniProt A0ABM2YAB8); test: Off-target selectivity screen; conditions: 1.0 μM, specific radioligand
T1 sequence (A0ABM2YAB8 1-231): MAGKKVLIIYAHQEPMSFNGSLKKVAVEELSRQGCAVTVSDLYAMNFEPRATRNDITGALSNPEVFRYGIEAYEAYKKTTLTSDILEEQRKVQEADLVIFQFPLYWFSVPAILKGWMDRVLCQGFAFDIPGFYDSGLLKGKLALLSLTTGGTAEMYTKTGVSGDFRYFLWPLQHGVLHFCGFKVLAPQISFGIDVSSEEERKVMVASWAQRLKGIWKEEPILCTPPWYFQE

[4] = system: 93 CNS receptors and enzymes, including MAO-A and MAO-B; test: Off-target selectivity screen; format: binding; conditions: 93 proteins including MAO-A and MAO-B, 1.0 μM
[5] = biological target: P-glycoprotein (Homo sapiens, UniProt P08183); conditions: MDCK-MDR1
P-glycoprotein, sequence (P08183 whole entry): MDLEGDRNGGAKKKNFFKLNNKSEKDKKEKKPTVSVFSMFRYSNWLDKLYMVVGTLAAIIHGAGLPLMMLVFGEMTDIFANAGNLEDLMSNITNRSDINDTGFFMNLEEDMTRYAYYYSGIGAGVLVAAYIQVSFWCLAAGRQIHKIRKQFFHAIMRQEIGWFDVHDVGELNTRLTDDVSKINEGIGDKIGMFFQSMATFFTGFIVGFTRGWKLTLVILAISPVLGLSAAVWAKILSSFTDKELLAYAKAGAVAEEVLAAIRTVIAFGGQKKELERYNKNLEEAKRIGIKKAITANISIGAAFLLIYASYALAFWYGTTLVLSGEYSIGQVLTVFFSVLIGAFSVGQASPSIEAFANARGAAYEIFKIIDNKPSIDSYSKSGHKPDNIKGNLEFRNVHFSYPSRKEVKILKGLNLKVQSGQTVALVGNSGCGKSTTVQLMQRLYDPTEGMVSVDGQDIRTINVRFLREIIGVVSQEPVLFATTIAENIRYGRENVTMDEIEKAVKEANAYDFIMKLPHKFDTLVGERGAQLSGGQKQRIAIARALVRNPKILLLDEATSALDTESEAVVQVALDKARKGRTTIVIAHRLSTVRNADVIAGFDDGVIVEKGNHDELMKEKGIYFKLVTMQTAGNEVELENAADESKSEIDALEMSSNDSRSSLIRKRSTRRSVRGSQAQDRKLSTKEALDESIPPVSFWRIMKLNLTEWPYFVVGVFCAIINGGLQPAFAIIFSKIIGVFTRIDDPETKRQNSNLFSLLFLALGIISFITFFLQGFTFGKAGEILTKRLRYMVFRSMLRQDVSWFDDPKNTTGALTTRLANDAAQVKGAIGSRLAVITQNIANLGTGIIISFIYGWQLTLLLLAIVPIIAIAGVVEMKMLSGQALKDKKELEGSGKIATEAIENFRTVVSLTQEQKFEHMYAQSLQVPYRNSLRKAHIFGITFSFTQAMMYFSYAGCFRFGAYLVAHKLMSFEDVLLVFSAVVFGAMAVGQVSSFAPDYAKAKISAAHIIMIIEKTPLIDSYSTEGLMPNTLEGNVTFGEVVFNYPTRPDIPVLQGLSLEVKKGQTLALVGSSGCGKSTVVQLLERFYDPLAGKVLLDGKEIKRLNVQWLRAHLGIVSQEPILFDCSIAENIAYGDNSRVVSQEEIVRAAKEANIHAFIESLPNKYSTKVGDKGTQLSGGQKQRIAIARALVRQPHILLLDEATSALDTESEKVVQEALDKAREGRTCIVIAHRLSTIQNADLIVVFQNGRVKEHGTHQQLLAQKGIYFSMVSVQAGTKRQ

[6] = human
[7] = rat
[8] = Dynamic PET imaging in wild-type mice; format: in vivo, mouse; conditions: wt male mice
Summary of the method: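 Three male C57BL/6 mice (7.5 months, 29–32 g) given an i.v. bolus of the [18F] tracer (9.1 ± 1.1 MBq; Am 18 ± 10 GBq/μmol). 60-min dynamic PET/MRI in 33 frames, FBP reconstruction. Decay-corrected, no attenuation or scatter correction. Whole-brain TAC via MR template atlas; SUV = regional radioactivity normalised to injected activity and body weight.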

[9] = Dynamic PET imaging in healthy rats; format: in vivo, rat
Summary of the method: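 Two healthy Sprague-Dawley rats, 3 months old (male 358 g, female 241 g), injected i.v. with 15.5 and 16.5 MBq of the [18F] tracer (Am 19 and 8 GBq/μmol). 120-min dynamic PET/MRI in 39 frames, FBP with Hann filter. Decay-corrected, without attenuation or scatter correction. Whole-brain TAC from MR template atlas; SUV normalised to injected activity and body weight.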

[10] = Baseline dynamic PET imaging in non-human primate; format: in vivo, rhesus monkey (Macaca mulatta); conditions: rhesus monkey, i.v. 185 MBq
Summary of the method: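 Rhesus monkey sedated with ketamine (15 mg/kg i.m.) plus glycopyrrolate (0.01 mg/kg i.m.), intubated, and kept under isoflurane (0.5–2.0%) in 40% oxygen/air. CT scan for attenuation correction. The [18F] tracer (185 MBq, <1.0 microgram mass) was given as a slow i.v. bolus (~20 s) with saline flush. Dynamic 90-min scan in 27 frames, FBP-reconstructed with full corrections. Whole-brain ROI time-activity curve in SUV.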

[11] = Radiometabolite analysis of blood samples in non-human primate; format: in vivo, rhesus monkey (Macaca mulatta); conditions: rhesus monkey blood, 10 min
Summary of the method: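 Anesthetised rhesus monkey given 185 MBq of the [18F] tracer as an i.v. bolus. Venous blood (~3 mL) drawn via saphenous catheter at 2, 10, 30, 45 and 90 min post-injection. Samples analysed by radio-HPLC for radiolabelled metabolites and the time-varying fraction of unmetabolized parent tracer.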

[12] = Lipophilicity by shake-flask method; format: physicochemical; conditions: 1-octanol

SMILES | stability in liver microsomes [1] [mL/min/kg] | stability in liver microsomes [2] [mL/min/kg] | interaction with off-target [3] | affinity for off-targets [4] | efflux ratio (B-A/A-B) [5] | free fraction in blood plasma [6] [%] | free fraction in blood plasma [7] [%] | maximum radioactivity in whole brain ([8]; i.v. bolus 9.1 ± 1.1 MBq) [SUV] | whole brain radioactivity after 30 min ([8]; i.v., after 30 min) | maximum radioactivity in whole brain ([9]; i.v. 15.5 and 16.5 MBq) [SUV] | whole brain radioactivity after 30 min ([9]; i.v., after 30 min) | peak brain activity [10] [SUV] | time to peak brain activity [10] [min] | brain activity after 25 min ([10]; after 25 min) | fraction of unmetabolized parent [11] [%] | logD7.4 [12]
OCC1CCN(c2ccc(-c3cc4cc(O)ccc4[nH]3)c(F)n2)CC1 [CBD-2115] | 8.56 | 63.84 | specific interaction | no significant affinity | 0.98 | 2.70 | 2.85 | – | – | – | – | – | – | – | – | –
OCC1CCN(c2ccc(-c3cc4cc(O)ccc4[nH]3)c([18F])n2)CC1 [[^18F]CBD-2115] | – | – | – | – | – | – | – | 0.66 | below 0.1 SUV | 0.5 | below 0.1 SUV | 0.65 | ≤ 2 | below 0.2 SUV | 45 | 2.99 ± 0.15
